According to ChEMBL document CHEMBL1125234, “Novel pyrrolo[2,3-d]pyrimidine antifolates: synthesis and antitumor activities” (J Med Chem, 1991):
In brackets after ≈: the same amount, converted by molar mass.

Legend:
A549 = assay: In vitro growth inhibitory activity against A549 human nonsmall cell lung carcinoma cells.; type: functional, cell-based
How it was run: (§1)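 Cells seeded at 1 × 10^4 cells/mL in 96-well plates, MEM with 10% fetal calf serum, 37 °C, 5% CO₂, 24 h. Antifolate added in 10% MEM at final 0.15-80 ng/mL, then culture continued 72 h at 37 °C. Cell number estimated by MTT; IC50 taken as concentration giving 50% growth inhibition. Means ± SE of three experiments.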

[1] = In vitro growth inhibitory activity against KB human epidermoid carcinoma cells.; type: functional; how it was run: as §1

## CC(CCc1c[nH]c2nc(N)nc(N)c12)c1ccc(C(=O)N[C@H](CCC(=O)O)C(=O)O)cc1 (stereo not given in full)
A549
  IC50: 2.3 ng/mL (≈ 5.06 nM)
[1]
  IC50: 0.59 ng/mL (≈ 1.3 nM)

## Nc1nc(N)c2c(n1)NCC2CCCc1ccc(C(=O)N[C@H](CCC(=O)O)C(=O)O)cc1 (stereo not given in full)
A549
  IC50: 4.9 ng/mL (≈ 11.1 nM)
[1]
  IC50: 0.49 ng/mL (≈ 1.11 nM)

## CC(CCC1CNc2nc(N)nc(N)c21)c1ccc(C(=O)N[C@H](CCC(=O)O)C(=O)O)cc1 (stereo not given in full)
A549
  IC50: 1.6 ng/mL (≈ 3.5 nM)
[1]
  IC50: 0.3 ng/mL (≈ 0.657 nM)

## Nc1nc(N)c2c(CCCc3ccc(C(=O)N[C@H](CCC(=O)O)C(=O)O)cc3)c[nH]c2n1
A549
  IC50: 4.5 ng/mL (≈ 10.2 nM)
[1]
  IC50: 0.27 ng/mL (≈ 0.613 nM)

## CN(Cc1cnc2nc(N)nc(N)c2n1)c1ccc(C(=O)N[C@@H](CCC(=O)O)C(=O)O)cc1 [METHOTREXATE]
A549
  IC50: 35 ng/mL (≈ 77 nM)
[1]
  IC50: 5.02 ng/mL (≈ 11 nM)
